# NPY-Y2 antag: antagonists of human neuropeptide Y receptor Y2; inhibition, % at 2.7 µM; 140,000 tested, 0.99% active; NPY-Y2 expressing cells, antagonist mode; P49146; in the data active means inhibition above about 17%;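 further: 0% = vehicle with agonist challenge and 100% = reference antagonist with challenge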
# NPY Y1 blocker: antagonists of human neuropeptide Y receptor Y1; P25929; HEK293-CNG Y1 cells, membrane potential fluorescence; NPY at EC95, then isoproterenol; inhibition, % at 3.6 µM; 200,000 tested, 1% active; AID 1040;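 active means inhibition above the campaign mean inhibition of all tested compounds plus 3 SD, cut at about 20% in these data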;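 further: 0% = DMSO wells given NPY plus isoproterenol and 100% = isoproterenol alone without NPY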
# Target sequence (P25929 whole entry, looked up): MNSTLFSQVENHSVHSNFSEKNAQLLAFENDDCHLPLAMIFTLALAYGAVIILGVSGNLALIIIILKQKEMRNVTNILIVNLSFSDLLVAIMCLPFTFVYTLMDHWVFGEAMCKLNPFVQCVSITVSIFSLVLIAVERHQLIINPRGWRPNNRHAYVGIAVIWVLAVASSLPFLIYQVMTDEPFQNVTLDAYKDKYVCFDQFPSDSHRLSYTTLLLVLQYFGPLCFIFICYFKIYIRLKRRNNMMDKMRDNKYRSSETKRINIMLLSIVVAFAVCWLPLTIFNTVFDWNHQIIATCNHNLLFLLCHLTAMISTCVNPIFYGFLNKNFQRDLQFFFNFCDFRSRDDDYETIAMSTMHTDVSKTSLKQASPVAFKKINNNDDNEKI
#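 Assay system: HEK293 Y1/CNG channel cell line; Doses: single compound dose of 3.6 µM, 0.4% DMSO; Timing: dye 3 h, compound 60 min room temperature, stimulation 45 min; Technique: Membrane-potential fluorescent dye readout; Measure: % inhibition of NPY effect.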
# NPY2 pot ag: potentiates or activates human NPY-Y2 receptor. AID 1359. cells expressing NPY-Y2, potentiator/agonist read-out. activation, % at 3.6 µM. 220,000 tested, 0.45% active; in the data active means activation above about 27%;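 further: cells stimulated with NPY near EC25 plus isoproterenol at EC100; 0% = vehicle plus submaximal agonist and 100% = vehicle plus saturating agonist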
# EP2 antag: inhibitors of human EP2 prostaglandin E2 receptor | P43116 | inhibition, % at 25 µM | 260,000 tested, 0.52% active | AID 1422 | C6 glioma cells expressing human EP2, cAMP TR-FRET; cells stimulated with saturating PGE2;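 active means percent inhibition above 40 after rounding to a whole number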;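 further: rat C6 glioma host cells with rolipram phosphodiesterase inhibitor present; the protocol text gives 20 µM as final concentration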
# Target sequence (P43116 whole entry, looked up): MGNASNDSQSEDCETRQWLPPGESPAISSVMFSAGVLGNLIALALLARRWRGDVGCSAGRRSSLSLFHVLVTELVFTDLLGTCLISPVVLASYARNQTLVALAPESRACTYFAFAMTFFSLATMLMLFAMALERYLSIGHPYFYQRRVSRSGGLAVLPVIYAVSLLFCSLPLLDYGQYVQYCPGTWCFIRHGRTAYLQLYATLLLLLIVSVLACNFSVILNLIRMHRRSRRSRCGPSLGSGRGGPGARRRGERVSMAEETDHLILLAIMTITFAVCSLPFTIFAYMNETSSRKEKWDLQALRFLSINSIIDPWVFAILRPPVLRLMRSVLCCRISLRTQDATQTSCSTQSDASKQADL
# NPY-Y1 PAM-ag: human NPY-Y1 potentiation or agonism, primary screen; P25929; NPY-Y1 expressing cells, potentiator/agonist activation; activation, % at 3.6 µM; 220,000 tested, 0.37% active; AID 1304; in the data active means activation above about 33%, passing the limit was not always enough;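 further: cells stimulated with NPY at EC10 then isoproterenol at EC100; 0% = low agonist plus stimulus and 100% = saturating agonist plus stimulus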
# EP2 mod: modulates human prostaglandin E2 receptor EP2 signaling. P43116. EP2-expressing cells, cAMP HTRF FRET, PGE2 co-stimulation. induction, % at 25 µM. 260,000 tested, 0.83% active;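 active means compounds whose cAMP rise, as percent of the full-agonist control response, exceeds 60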;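 further: rat C6 glioma line stably carrying human EP2 under a CMV promoter; the protocol text gives 20 µM as final concentration; 100% = response of wells given 1 µM PGE2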
# NPY-Y2 pot conf: confirmation of human NPY-Y2 receptor potentiators or agonists; shares compounds with NPY2 pot ag; cell-based NPY-Y2 potentiator/agonist assay; activation, % at 3.6 µM; 450 tested, 20% active; in the data active means activation above about 33%
# NPY-Y1 counter: NPY-Y1 potentiation or agonism as NPY-Y2 counter-screen; shares compounds with NPY2 pot ag; Y1 HEK293-CNG cells, membrane potential fluorescence; activation, % at 3.6 µM; 450 tested, 20% active; AID 1651; in the data active means activation above about 45%;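 further: cells stimulated with submaximal NPY then isoproterenol with phosphodiesterase inhibitor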
# NPY-Y1 agonist 2: activates human NPY-Y1, counter-screen for NPY-Y2 potentiators | activation, % at 3.6 µM | HEK293 Y1-CNGC, membrane potential fluorescence, agonism | shares compounds with NPY2 pot ag | 450 tested, 37% active;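 active means activation above the mean of DMSO-only control wells plus 3 SD, cut at about 18% in these data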;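 further: cells stimulated with 1 µM isoproterenol plus the PDE inhibitor Ro 20-1724; 0% = isoproterenol with DMSO and no NPY and 100% = 40 nM NPY; Y1 agonists lower the membrane potential dye signal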
# CNGC inh: cyclic nucleotide gated channel inhibition as counter-screen; shares compounds with NPY2 pot ag; HEK293-CNG parental, isoproterenol cAMP, membrane potential fluorescence; inhibition, % at 3.6 µM; 450 tested, 32% active; AID 1703;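 active means inhibition above the control-well mean plus 3 SD of those wells, cut at about 22% in these data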;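 further: 0% = DMSO with isoproterenol and 100% = DMSO without isoproterenol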
# NPY-Y2 ag 2: NPY-Y2 agonism, counter-screen for Y2 potentiators | AID 1710 | shares compounds with NPY2 pot ag | 450 tested, 56% active | activation, % at 3.6 µM | HEK293 Y2/CNGC cells, membrane potential fluorescence, agonist mode;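 active means activation above the mean of solvent-only control wells plus 3 SD, cut at about 10% in these data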;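 further: cells stimulated by isoproterenol with no NPY added so direct agonism is tested; 0% = DMSO with isoproterenol alone and 100% = NPY at EC100 plus isoproterenol; agonism lowers probe fluorescence through less cAMP and CNG channel opening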
# * hit, by the source's call; x = no result shown. The list is not random: actives were taken first. Their share in the collection is about 2.8%.
SMILES,NPY-Y2 antag,NPY Y1 blocker,NPY2 pot ag,EP2 antag,NPY-Y1 PAM-ag,EP2 mod,NPY-Y2 pot conf,NPY-Y1 counter,NPY-Y1 agonist 2,CNGC inh,NPY-Y2 ag 2
COc1cc(OC)c(NC(=O)c2ccccc2F)cc1Cl,x,9,-3,6,-8,27,x,x,x,x,x
CCSc1nnc(NC(=O)CCNS(=O)(=O)c2cc(Br)cnc2N)s1,-4,1,28*,16,0,-28,11,3,24*,16,24*
Cc1ccc(-c2nc(NC(=O)c3nn(C)cc3[N+](=O)[O-])sc2C)cc1C,-3,8,3,x,-2,-29,x,x,x,x,x
CCN(CC)CCN(Cc1cc2ccc(C)cc2[nH]c1=O)C(=S)Nc1cccc(C)c1,x,x,x,11,x,-32,x,x,x,x,x
Cc1occc1-c1nnc(SCC(=O)N2CCCCC2)n1Cc1ccccc1,x,x,x,5,x,-24,x,x,x,x,x
COc1cc2cc(C#N)c(SCC(=O)NCCc3c[nH]c4ccccc34)nc2cc1OC,x,x,x,5,x,-14,x,x,x,x,x
Cc1sc(-c2ccccn2)nc1OC(=O)c1ccc(F)cc1F,x,-4,37*,5,26,-16,7,11,14,-3,18*
CCOc1cc(CCC(=O)N2CCCc3c(Cl)cc(Cl)c(O)c32)on1,x,x,x,10,x,-56,x,x,x,x,x
CC(=O)/C=C1\N(C)c2ccc(C)cc2C1(C)C,x,5,-12,8,-10,-50,x,x,x,x,x
C=CCOc1ccc(Cl)cc1C(=O)N1CCC(O)(c2cccc(C)c2)CC1,x,x,x,4,x,-16,x,x,x,x,x
COC(=O)CSc1nc2cc(OC)ccc2cc1C#N,5,0,-6,8,0,18,x,x,x,x,x
CCOC(=O)C(CCCOc1cccc(OC)c1)C(=O)OCC,5,-2,17,5,0,13,x,x,x,x,x
O=C(OCCN1C(=O)c2cccc3c(N4CCOCC4)ccc(c23)C1=O)c1ccc(Cl)cc1Cl,10,0,7,11,-6,4,x,x,x,x,x
COC(=O)c1ccsc1NC(=O)C1=COCCO1,0,-9,51*,8,-4,2,-5,-3,-12,-9,-7
CCOc1ccc2cc(S(=O)(=O)n3ccnc3C)ccc2c1,5,9,-17,9,0,19,x,x,x,x,x
Cc1ccc(/C=N/NC(=O)CNC(=O)c2ccc(S(=O)(=O)N3CCCC3)cc2)o1,x,-2,84*,0,28,0,-4,-1,-11,0,-6
COCCN1C(=O)C(CC(=O)Nc2ccc(C(C)=O)cc2)SC1=Nc1ccccc1 (stereo not drawn),-3,-12,43*,8,30,-16,37*,49*,42*,34*,34*
CCOc1ccccc1NC(=O)CSc1nnc(Cc2ccccc2)n1C,x,x,x,11,x,-14,x,x,x,x,x
CN(C)C(=O)c1ccc2c(c1[N+](=O)[O-])C(=O)c1ccccc1C2=O,15,3,-2,7,-17,-34,x,x,x,x,x
CC(=O)N1CC(=O)N=C1SCC(=O)Nc1nc(C)c(-c2ccccc2)s1,x,-6,37*,2,36,7,25,35,41*,40*,28*
COc1ccc(CN(Cc2cccn2C)S(=O)(=O)c2ccc(F)cc2)cc1,x,x,-4,10,5,13,x,x,x,x,x
O=C(Nc1cccc([N+](=O)[O-])c1)c1cc2ccccc2cc1O,x,x,57*,23,28,-28,6,-20,-12,1,11*
Cc1ccc2[nH]c(=O)c(CNC(C)C)cc2c1,0,-1,99*,9,29,-8,1,4,-6,2,8
Cc1ccc2c(c1)c1c(n2CC(O)Cn2c(C)nc3ccccc32)CCCC1 (stereo not drawn),6,11,15,12,-2,16,x,x,x,x,x
Cc1cccc2c1CC(C)(C)N=C2C1=C(O)CC(C)(C)CC1=O,1,-1,76*,8,17,16,-5,-3,-11,-2,-14
SMILES,NPY-Y2 antag,NPY Y1 blocker,NPY2 pot ag,EP2 antag,NPY-Y1 PAM-ag,EP2 mod,NPY-Y2 pot conf,NPY-Y1 counter,NPY-Y1 agonist 2,CNGC inh,NPY-Y2 ag 2
O=C(/C(N=Nc1cccc([N+](=O)[O-])c1)=C(/O)c1ccc(Br)cc1)C(F)(F)F,x,x,41*,8,28,-18,31,11,15,15,20*
Cc1ccc(NC(=O)CCC(=O)NNC(=S)Nc2ccccc2)c(C)c1,x,3,3,9,11,17,x,x,x,x,x
Cc1ccc(S(=O)(=O)N(C)CC(=O)OCC(=O)N2CCCC2=O)cc1,x,4,50*,4,4,17,-4,1,-8,-3,-2
COc1ccc(Nc2cc(C)nc(N3CCOCC3)n2)cc1,3,3,3,13,-27,27,x,x,x,x,x
CCn1[nH]c(=O)c(=Nc2c(C)n(C)n(-c3ccccc3)c2=O)cc1-c1ccc(Cl)cc1,1,-7,41*,2,53,-5,38*,60*,43*,53*,30*
CN1CCN(S(=O)(=O)c2ccc(Oc3ccc(F)c(Cl)c3)nc2)CC1,x,4,96*,4,26,10,-1,-7,-1,-2,-9
Cc1cc(NC(=O)c2ccccc2F)n(-c2nc3ccccc3[nH]2)n1,1,1,91*,3,20,34,-1,-4,-3,5,1
Cn1c2c(c(=O)n(C)c1=O)C(C(F)(F)F)(C(F)(F)F)N=C(c1ccc(Cl)cc1)N2,7,8,49*,8,33,11,4,-23,-24,-6,-5
Cc1cccc(-c2cc3nc4c(c(N5CCC6(CC5)OCCO6)n3n2)CCCC4)c1,1,3,-2,x,-5,x,x,x,x,x,x
N=c1c(-c2nc3ccccc3[nH]2)cc(C(=O)c2ccco2)nn1-c1ccccc1,-1,-1,38*,0,12,-35,83*,108*,80*,73*,80*
Oc1c(Cl)cc(-c2nc3cnccn3c2NCc2ccco2)cc1Cl,x,x,x,x,x,23,x,x,x,x,x
Cc1cc(/C=N/NC(=O)Cn2c3ccccc3c(=O)c3ccccc32)c(C)n1-c1ccc(Cl)cc1,3,-3,31*,11,30,-39,29,32,0,-12,20*
